# Laboratory results taken from ChEMBL document CHEMBL1132618, “Cytotoxicity of (2,2':6',2''-terpyridine)platinum(II) complexes to Leishmania donovani, Trypanosoma cruzi, and Trypanosoma brucei” (J Med Chem, 1999).
# What was measured:
# Leishmania donovani [1] = assay: Antiparasitic activity against Leishmania donovani for % inhibition at 30 uM concentration T/100 means the compound was toxic to macrophages but more toxic to parasites that is none present, 100% inhibition; type: functional, organism-based
# Procedure, shortened: (§1)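 L. donovani MHOM/ET/67/L82 amastigotes from golden hamster spleen infect CD1 mouse peritoneal macrophages at 10:1 in RPMI 1640 + 10% hiFCS, 37 °C, 5% CO2. Compound exposure is a 3-fold dilution series from 30 μM, quadruplicate cultures, 5 days, with medium + drug replaced once. Cells are methanol-fixed and Giemsa-stained, and the proportion of infected cells is compared with untreated cultures. ED50 is derived by linear regression.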
# Trypanosoma cruzi [2] = assay: Antiparasitic activity against Trypanosoma cruzi for % inhibition at 30 uM concentration T/+ means the compound was toxic to macrophages but parasites still present; type: functional, organism-based
# Procedure, shortened: (§2)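 T. cruzi Y strain (MHOM/BR/00/Y) trypomastigotes from MDCK cells infect CD1 mouse peritoneal macrophages at 5:1 in RPMI 1640 + 10% hiFCS, 37 °C, 5% CO2. Compound exposure is a 3-fold dilution series from 30 μM, quadruplicate, 3 days. Read-out is the proportion of infected cells after methanol fixation and Giemsa staining, versus untreated cultures. ED50 is derived by linear regression.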
# Trypanosoma cruzi [3] = assay: Compound was tested for antiparasitic activity caused against Trypanosoma cruzi for effective dose for 50% activity
# Trypanosoma cruzi [4] = assay: Antiparasitic activity against Trypanosoma cruzi for % inhibition at 3 uM concentration T/+ means the compound was toxic to macrophages but parasites still present; type: functional, organism-based; procedure, shortened: as §2
# Trypanosoma brucei [5] = assay: Antiparasitic activity against Trypanosoma brucei, percentage inhibition at 30 uM concentration; type: functional, organism-based
# Procedure, shortened: (§3)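 T. brucei S427 bloodstream trypomastigotes are grown in HMI-18 + 20% hiFCS at 37 °C, 5% CO2. Compound exposure is a 3-fold dilution series from 30 μM, triplicate cultures, 72 h. Read-out is an MTT-based cytotoxicity assay, or Coulter counting of cells/mL in the dose-range screen. ED50 is derived by linear regression of dose-response.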
# Leishmania donovani [6] = assay: Compound was tested for antiparasitic activity caused against Leishmania donovani for percentage inhibition at 3 uM concentration; type: functional, organism-based; procedure, shortened: as §1
# Trypanosoma brucei [7] = assay: Antiparasitic activity caused against Trypanosoma brucei for percentage inhibition at 3 uM concentration; type: functional, organism-based; procedure, shortened: as §3
# Leishmania donovani [8] = assay: Antiparasitic activity against Leishmania donovani for % inhibition at 10 uM concentration T/100 means the compound was toxic to macrophages but more toxic to parasites that is none present, 100% inhibition; type: functional, organism-based; procedure, shortened: as §1
# Trypanosoma brucei [9] = assay: Antiparasitic activity against Trypanosoma brucei, percentage inhibition at 10 uM concentration; type: functional, organism-based; procedure, shortened: as §3
# Trypanosoma cruzi [10] = assay: Antiparasitic activity against Trypanosoma cruzi for % inhibition at 10 uM concentration T/+ means the compound was toxic to macrophages but parasites still present; type: functional, organism-based; procedure, shortened: as §2
# Trypanosoma brucei [11] = assay: Compound was tested for antiparasitic activity caused against Trypanosoma brucei for percentage inhibition at 1 uM concentration; type: functional, organism-based; procedure, shortened: as §3
substance,measurement,setting,value
"(2,2':6',2''-terpyridine)platinum (II) complex",inhibition,Leishmania donovani [1],Total inhibition
same,inhibition,Trypanosoma cruzi [2],toxic to macrophages but parasites still present
same,ED50,Trypanosoma cruzi [3],4 µM
same,inhibition,Trypanosoma cruzi [4],toxic to macrophages but parasites still present
same,inhibition,Trypanosoma brucei [5],100%
same,inhibition,Leishmania donovani [6],99.8%
same,inhibition,Trypanosoma brucei [7],100%
same,inhibition,Leishmania donovani [8],Total inhibition
same,inhibition,Trypanosoma brucei [9],100%
same,inhibition,Trypanosoma cruzi [10],toxic to macrophages but parasites still present
same,inhibition,Trypanosoma brucei [11],100%
